Measurements reported in article PMC4715766 (ACS Chemical Biology, 2015).

Tests used:
Hh signaling = Hh signaling assay; assay type: cell-based, murine; conditions: ShhN-conditioned medium and compound for 30 h
DYNC1H1 = DYNC1H1 (Homo sapiens, UniProt Q14204); experiment: DYNC1H1 ATPase assay; assay type: biochemical
Outline: (§1)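 Purified N-terminally SBP- and SNAP-tagged full-length human heavy chains; hydrolysis of γ-32P ATP measured at 37 °C under conditions kept linear from enzyme reaction curves. Single-dose screens used 50 μM in both assays (about 25 nM γ-32P ATP, duplicates), or 50 μM for DYNC1H1 and 15 μM for DYNC2H1 (two experiments). IC50 calculated from dose-response curves run in triplicate.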

DYNC2H1 = DYNC2H1 (Homo sapiens, UniProt Q8NCM8); experiment: DYNC2H1 ATPase assay; assay type: biochemical
DYNC2H1, sequence (Q8NCM8 whole entry): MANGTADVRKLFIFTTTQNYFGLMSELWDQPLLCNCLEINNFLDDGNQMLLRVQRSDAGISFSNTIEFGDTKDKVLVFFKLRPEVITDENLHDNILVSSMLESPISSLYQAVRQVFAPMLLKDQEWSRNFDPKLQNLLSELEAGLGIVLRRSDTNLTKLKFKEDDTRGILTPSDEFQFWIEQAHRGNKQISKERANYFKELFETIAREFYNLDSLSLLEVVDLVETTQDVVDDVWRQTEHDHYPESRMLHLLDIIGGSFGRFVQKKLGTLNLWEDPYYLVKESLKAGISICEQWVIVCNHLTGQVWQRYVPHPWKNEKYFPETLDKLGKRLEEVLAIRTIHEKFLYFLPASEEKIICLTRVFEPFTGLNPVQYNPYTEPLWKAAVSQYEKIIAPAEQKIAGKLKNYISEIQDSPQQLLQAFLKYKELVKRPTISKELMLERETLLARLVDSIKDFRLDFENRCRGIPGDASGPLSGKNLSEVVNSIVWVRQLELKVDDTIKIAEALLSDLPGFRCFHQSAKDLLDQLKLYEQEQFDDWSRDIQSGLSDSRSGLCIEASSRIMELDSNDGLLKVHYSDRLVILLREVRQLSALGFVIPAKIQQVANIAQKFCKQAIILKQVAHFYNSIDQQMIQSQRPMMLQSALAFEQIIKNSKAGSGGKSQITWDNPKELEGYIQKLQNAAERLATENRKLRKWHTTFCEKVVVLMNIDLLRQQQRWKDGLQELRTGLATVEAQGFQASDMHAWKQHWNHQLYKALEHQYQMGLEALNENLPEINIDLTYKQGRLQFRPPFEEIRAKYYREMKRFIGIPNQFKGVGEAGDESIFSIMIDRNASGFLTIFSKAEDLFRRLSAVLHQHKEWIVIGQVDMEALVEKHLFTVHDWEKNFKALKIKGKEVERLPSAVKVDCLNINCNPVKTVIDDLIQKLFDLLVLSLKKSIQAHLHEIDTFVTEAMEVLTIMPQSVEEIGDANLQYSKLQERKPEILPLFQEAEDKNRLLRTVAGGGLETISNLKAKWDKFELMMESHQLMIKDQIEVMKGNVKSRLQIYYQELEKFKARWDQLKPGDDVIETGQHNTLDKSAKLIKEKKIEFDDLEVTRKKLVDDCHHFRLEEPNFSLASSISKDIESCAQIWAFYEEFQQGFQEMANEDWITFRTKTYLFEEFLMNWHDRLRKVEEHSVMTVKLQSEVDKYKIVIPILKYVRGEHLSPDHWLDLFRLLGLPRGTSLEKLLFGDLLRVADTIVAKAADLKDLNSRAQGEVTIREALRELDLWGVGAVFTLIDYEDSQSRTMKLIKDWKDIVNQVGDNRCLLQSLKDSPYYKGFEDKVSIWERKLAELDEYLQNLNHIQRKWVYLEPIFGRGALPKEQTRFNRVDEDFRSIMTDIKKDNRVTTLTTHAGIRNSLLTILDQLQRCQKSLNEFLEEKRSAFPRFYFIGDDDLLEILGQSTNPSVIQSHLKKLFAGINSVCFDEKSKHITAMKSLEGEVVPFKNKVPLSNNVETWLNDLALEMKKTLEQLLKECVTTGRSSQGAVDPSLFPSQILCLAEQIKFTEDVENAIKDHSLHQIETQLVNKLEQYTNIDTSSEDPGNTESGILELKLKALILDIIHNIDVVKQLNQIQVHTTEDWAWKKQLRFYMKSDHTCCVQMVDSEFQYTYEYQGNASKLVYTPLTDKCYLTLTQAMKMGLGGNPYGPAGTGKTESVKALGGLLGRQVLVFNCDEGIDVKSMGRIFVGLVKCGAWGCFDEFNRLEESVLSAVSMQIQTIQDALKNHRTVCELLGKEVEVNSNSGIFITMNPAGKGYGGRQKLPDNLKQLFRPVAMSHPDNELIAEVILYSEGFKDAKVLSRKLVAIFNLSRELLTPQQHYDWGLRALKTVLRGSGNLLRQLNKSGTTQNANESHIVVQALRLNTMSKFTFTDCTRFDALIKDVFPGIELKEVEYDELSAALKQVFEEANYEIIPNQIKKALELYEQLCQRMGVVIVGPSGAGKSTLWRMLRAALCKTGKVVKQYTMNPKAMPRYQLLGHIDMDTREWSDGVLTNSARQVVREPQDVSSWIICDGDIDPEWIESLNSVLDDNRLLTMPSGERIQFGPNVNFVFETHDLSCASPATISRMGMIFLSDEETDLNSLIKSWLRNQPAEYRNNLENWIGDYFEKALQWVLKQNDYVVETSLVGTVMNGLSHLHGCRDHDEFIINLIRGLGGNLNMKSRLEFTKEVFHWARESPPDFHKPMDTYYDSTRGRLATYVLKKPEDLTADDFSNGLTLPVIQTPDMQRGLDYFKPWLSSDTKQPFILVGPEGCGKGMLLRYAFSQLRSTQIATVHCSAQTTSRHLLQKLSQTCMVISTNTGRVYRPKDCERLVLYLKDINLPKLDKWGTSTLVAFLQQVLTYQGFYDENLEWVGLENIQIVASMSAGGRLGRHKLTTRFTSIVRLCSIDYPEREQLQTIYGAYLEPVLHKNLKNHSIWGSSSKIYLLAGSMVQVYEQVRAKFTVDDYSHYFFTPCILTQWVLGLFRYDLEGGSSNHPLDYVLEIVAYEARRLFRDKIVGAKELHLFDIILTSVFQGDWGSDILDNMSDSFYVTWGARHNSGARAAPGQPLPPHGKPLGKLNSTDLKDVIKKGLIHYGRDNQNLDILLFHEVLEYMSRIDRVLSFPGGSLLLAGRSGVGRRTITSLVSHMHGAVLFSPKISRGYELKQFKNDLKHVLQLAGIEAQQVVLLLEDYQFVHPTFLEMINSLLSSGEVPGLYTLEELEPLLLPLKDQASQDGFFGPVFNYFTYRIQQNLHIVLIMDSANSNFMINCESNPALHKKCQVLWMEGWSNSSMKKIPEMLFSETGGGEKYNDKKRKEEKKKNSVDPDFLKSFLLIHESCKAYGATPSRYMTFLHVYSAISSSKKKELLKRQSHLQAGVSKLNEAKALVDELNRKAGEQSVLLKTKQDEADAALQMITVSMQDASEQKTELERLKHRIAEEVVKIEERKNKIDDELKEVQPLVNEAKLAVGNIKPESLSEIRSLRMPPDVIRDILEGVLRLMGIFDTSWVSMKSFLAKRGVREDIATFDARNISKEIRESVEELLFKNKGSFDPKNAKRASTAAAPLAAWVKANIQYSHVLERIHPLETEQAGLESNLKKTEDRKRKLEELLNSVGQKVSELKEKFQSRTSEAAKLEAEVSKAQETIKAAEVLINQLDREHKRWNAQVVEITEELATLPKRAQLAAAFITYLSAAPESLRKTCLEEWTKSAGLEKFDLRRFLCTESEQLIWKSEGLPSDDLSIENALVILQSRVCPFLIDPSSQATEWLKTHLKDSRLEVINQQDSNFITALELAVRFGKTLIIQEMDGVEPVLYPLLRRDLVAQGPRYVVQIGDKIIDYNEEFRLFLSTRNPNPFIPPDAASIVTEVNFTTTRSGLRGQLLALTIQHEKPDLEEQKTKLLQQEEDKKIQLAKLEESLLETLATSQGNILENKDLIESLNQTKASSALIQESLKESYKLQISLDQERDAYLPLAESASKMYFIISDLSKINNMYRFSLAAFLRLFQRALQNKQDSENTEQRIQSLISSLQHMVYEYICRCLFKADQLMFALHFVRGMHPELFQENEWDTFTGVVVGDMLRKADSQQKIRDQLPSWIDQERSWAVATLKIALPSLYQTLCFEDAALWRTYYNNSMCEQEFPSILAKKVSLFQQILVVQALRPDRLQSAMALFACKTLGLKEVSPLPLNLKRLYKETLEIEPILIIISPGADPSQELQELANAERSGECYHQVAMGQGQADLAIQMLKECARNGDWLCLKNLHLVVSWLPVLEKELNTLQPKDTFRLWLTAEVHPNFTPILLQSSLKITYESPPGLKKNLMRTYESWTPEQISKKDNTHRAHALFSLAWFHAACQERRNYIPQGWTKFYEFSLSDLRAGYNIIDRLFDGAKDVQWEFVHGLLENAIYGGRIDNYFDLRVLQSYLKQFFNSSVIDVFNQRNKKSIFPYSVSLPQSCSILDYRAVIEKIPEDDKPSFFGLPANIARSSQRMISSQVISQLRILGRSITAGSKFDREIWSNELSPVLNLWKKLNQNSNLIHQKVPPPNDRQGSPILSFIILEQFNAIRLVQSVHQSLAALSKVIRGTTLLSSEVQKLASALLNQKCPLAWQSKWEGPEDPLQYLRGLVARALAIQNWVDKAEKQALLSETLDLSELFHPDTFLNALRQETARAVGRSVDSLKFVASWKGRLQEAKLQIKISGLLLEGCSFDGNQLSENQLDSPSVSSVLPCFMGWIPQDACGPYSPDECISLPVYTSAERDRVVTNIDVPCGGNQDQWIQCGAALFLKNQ
Outline: as §1

[1] = tested on: NIH-3T3 cell-derived line; experiment: Ciliogenesis assay; assay type: cell-based, murine; conditions: 30 μM; 24 h
Outline: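 NIH-3T3-derived cells were exposed to the test compound at 30 μM for 24 h, then fixed and immunostained for ARL13B. Primary cilium length was taken as the mean number of ARL13B-positive pixels per cell over at least 6 fields of view, about 800 cells per condition, reported ± s.e.m.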

IMCD3 cells = experiment: Real-time imaging of mNeonGreen-IFT88 movement; assay type: cell-based, murine; conditions: 15 μM
Outline: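 Live IMCD3 cells expressing mNeonGreen-IFT88 were given 15 μM test compound or DMSO for 3 min and imaged in real time. Foci were tracked and classed as anterograde, retrograde or immobile, and their mean velocity and frequency were quantified from at least seven cilia across three independent experiments (± s.e.m.; P < 0.05 or 0.01).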

| SMILES | inhibition of Hh signaling (Hh signaling) | IC50 (DYNC1H1) [µM] | IC50 (DYNC2H1) [µM] | inhibition of ciliogenesis / primary cilium length [1] | time to disruption of ciliary transport (IMCD3 cells) [min] |
| --- | --- | --- | --- | --- | --- |
| CC(C)Oc1ccc2c(c1)NC(=C(C#N)C(=O)c1ccc(Cl)cc1Cl)NC2=O [analog 18] | Dose-dependent inhibition of Hh signaling | 130 | 21 | Inhibition of ciliogenesis |  |
| Cc1ccc(COc2ccc3c(c2)NC(=C(C#N)C(=O)c2ccc(Cl)cc2Cl)NC3=O)cc1 [analog 37] |  |  |  |  | ≤ 3 |
